Test results: ChEMBL document CHEMBL3797186, “Single Residue Substitutions That Confer Voltage-Gated Sodium Ion Channel Subtype Selectivity in the NaV1.7 Inhibitory Peptide GpTx-1” (J Med Chem, 2016)
Positions of bridges follow the written chain, without caps; N, C: chain ends. Non-standard residues stand in square brackets, D forms with d. Residues, ends and D or L forms follow the SMILES beside them. 1Nal = N[C@@H](Cc1cccc2ccccc12)C(=O)O

Tests used:
Type in all cases: cell-based
[1] = target: T1, Sodium channel protein type 9 subunit alpha (Homo sapiens, UniProt Q15858); experiment: Inhibition of human Nav1.7 expressed in HEK293 cells assessed as inward peak current by ion-works quattro patch clamp electrophysiology method
[2] = target: T2, Sodium channel protein type 5 subunit alpha (Homo sapiens, UniProt Q14524); experiment: Inhibition of human Nav1.5 expressed in HEK293 cells by whole cell patch clamp electrophysiology method
In short: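 Stable HEK293 line expressing human NaV1.5, recorded on the PatchXpress 7000A. Percent inhibition versus concentration was pooled from at least 10 cells, with two to three points per concentration. The pooled set was fitted with a four-parameter Hill equation to give a single IC50 curve.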

[3] = target: T1, Sodium channel protein type 9 subunit alpha; experiment: Inhibition of human Nav1.7 expressed in HEK293 cells by whole cell patch clamp electrophysiology method
[4] = target: T2, Sodium channel protein type 5 subunit alpha; experiment: Inhibition of human Nav1.5 expressed in HEK293 cells assessed as inward peak current by ion-works quattro patch clamp electrophysiology method
In short: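 Stable HEK293 line expressing human NaV1.5, recorded by population patch clamp on the IonWorks Quattro.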

T1 sequence (Q15858 whole entry): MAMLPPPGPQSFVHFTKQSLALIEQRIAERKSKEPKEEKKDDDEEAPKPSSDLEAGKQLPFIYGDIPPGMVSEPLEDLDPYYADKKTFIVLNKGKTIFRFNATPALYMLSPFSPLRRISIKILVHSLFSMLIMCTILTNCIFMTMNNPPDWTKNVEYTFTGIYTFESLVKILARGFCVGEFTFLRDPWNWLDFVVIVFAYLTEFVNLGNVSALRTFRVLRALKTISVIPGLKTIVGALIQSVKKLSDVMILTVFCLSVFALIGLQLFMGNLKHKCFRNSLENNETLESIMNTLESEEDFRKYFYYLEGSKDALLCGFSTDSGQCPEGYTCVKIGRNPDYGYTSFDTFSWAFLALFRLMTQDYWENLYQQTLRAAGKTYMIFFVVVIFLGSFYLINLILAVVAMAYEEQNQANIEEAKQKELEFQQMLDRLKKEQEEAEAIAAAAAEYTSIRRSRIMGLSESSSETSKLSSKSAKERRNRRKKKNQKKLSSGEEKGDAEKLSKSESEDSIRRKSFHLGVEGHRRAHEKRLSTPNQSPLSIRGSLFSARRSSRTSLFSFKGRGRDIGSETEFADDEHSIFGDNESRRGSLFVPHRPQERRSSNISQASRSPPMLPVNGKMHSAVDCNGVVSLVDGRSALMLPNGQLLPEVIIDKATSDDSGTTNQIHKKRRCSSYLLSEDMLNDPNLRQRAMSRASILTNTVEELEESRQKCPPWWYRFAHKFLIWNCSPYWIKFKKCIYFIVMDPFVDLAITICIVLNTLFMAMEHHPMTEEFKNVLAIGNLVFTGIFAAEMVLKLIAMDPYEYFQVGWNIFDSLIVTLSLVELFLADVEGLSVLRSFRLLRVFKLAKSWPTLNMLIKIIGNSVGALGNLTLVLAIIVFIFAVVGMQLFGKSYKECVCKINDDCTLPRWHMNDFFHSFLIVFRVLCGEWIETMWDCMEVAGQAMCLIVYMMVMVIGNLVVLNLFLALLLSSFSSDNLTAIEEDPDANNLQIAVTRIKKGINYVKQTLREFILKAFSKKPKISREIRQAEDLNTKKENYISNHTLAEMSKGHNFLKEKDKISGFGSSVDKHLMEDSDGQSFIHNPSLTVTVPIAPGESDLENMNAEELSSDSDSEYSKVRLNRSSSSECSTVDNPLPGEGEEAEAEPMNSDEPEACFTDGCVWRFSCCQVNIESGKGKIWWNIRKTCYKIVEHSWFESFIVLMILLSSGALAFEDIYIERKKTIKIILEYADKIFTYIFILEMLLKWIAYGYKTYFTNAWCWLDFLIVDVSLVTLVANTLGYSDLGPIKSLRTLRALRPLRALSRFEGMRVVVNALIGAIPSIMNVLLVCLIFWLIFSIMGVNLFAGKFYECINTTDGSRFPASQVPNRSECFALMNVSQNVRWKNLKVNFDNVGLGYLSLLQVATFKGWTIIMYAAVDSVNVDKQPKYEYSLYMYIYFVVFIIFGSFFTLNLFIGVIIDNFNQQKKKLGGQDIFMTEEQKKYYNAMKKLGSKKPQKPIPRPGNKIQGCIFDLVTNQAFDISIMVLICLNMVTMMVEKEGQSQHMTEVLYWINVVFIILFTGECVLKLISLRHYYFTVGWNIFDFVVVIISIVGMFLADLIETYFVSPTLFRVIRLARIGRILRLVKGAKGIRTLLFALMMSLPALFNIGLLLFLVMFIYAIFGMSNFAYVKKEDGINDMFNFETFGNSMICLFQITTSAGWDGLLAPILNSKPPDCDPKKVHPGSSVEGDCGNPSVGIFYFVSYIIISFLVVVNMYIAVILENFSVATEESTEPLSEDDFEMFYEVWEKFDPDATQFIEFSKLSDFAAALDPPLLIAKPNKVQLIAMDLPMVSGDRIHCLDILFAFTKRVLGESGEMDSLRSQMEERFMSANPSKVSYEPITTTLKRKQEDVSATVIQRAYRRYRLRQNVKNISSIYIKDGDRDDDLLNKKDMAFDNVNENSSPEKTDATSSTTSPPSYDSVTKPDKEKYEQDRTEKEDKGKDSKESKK
T2 sequence (Q14524 whole entry): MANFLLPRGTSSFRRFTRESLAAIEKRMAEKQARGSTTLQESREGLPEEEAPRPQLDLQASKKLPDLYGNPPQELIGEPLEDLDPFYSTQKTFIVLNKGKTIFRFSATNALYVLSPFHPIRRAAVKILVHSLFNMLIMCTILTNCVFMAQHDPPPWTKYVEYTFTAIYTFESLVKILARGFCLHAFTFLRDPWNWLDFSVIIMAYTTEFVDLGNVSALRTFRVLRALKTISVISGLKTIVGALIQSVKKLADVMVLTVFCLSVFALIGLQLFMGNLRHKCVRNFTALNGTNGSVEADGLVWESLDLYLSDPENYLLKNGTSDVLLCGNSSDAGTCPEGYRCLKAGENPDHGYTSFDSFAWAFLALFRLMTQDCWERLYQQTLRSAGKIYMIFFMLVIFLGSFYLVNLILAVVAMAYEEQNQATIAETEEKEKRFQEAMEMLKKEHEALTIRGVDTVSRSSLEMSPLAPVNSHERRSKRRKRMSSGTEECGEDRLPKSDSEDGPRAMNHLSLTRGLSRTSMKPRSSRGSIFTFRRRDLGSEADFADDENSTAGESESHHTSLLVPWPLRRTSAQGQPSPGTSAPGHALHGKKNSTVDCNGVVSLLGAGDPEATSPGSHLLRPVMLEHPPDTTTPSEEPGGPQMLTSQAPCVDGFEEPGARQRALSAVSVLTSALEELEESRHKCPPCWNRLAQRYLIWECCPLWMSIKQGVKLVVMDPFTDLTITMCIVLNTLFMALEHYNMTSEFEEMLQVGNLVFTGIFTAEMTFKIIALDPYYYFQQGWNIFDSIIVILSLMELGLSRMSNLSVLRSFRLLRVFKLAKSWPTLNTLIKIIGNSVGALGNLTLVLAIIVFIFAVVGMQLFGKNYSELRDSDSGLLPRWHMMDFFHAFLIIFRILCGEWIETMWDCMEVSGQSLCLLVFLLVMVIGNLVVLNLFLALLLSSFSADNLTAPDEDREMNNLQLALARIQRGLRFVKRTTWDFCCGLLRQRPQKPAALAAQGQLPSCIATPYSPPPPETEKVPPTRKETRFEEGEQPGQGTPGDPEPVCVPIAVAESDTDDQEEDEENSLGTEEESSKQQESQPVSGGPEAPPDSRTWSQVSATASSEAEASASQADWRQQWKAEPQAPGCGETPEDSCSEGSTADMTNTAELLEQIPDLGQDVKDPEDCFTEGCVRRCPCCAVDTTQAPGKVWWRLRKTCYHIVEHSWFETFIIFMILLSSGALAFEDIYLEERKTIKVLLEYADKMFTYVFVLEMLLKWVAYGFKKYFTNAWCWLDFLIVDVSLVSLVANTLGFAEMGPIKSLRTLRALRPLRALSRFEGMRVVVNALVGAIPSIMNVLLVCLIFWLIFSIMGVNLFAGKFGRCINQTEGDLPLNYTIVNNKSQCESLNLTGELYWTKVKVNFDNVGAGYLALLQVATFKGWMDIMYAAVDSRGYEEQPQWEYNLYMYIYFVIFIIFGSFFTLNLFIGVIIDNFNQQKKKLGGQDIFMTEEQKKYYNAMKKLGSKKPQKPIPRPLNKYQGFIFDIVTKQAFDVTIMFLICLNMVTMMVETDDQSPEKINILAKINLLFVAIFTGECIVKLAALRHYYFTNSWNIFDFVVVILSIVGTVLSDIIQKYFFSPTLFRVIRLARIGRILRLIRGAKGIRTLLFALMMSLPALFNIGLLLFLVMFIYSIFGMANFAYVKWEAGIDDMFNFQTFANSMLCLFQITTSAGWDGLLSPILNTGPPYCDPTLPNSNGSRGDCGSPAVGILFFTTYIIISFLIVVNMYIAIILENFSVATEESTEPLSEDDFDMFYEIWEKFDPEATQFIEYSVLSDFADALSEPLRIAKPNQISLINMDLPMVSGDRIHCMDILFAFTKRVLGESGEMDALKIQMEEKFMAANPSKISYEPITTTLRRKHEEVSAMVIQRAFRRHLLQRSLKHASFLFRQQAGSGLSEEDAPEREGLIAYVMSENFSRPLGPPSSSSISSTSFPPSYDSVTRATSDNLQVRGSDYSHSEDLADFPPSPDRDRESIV

CC[C@H](C)[C@@H]1NC(=O)[C@@H]2CSSC[C@@H]3NC(=O)[C@H](C(C)C)NC(=O)[C@H](CC(C)C)NC(=O)[C@H](CC(N)=O)NC(=O)[C@@H]4CCCN4C(=O)[C@H](CCCNC(=N)N)NC(=O)[C@H](CSSC[C@H](NC(=O)[C@@H](N)CC(=O)O)C(=O)N[C@@H](CC(C)C)C(=O)NCC(=O)N[C@@H](Cc4ccccc4)C(=O)N[C@@H](CCSC)C(=O)N[C@@H](CCCNC(=N)N)C(=O)N[C@@H](CCCCN)C(=O)N2)NC(=O)[C@H](CSSC[C@@H](C(=O)N[C@@H](CCCCN)C(=O)N[C@@H](Cc2ccc(O)cc2)C(=O)N[C@H](C(=O)N[C@@H](Cc2ccccc2)C(N)=O)C(C)C)NC(=O)[C@H](Cc2c[nH]c4ccccc24)NC(=O)[C@H](CCC(N)=O)NC(=O)[C@H](Cc2cnc[nH]2)NC(=O)[C@H]([C@@H](C)O)NC(=O)[C@H](CCCNC(=N)N)NC(=O)[C@H](CO)NC3=O)NC(=O)[C@H](CCCCN)NC(=O)[C@H](CC(=O)O)NC(=O)[C@H](CC(N)=O)NC(=O)[C@H](CC(=O)O)NC(=O)[C@@H]2CCCN2C1=O (H-DCLGFMRKCIPDNDKCCRPNLVCSRTHQWCKYVF-NH2; disulfide 2-17, 9-23, 16-30)
IC50 [1]: 200 nM | IC50 [2]: > 10000 nM

CC[C@H](C)[C@@H]1NC(=O)[C@@H]2CSSC[C@@H]3NC(=O)[C@H](C(C)C)NC(=O)[C@H](CC(C)C)NC(=O)[C@H](CC(N)=O)NC(=O)[C@@H]4CCCN4C(=O)[C@H](CCCNC(=N)N)NC(=O)[C@H](CSSC[C@H](NC(=O)[C@@H](N)CC(=O)O)C(=O)N[C@@H](CC(C)C)C(=O)NCC(=O)N[C@@H](Cc4ccccc4)C(=O)N[C@@H](CCSC)C(=O)N[C@@H](CCCNC(=N)N)C(=O)N[C@@H](CCCCN)C(=O)N2)NC(=O)[C@H](CSSC[C@@H](C(=O)N[C@@H](CCCCN)C(=O)N[C@@H](Cc2c[nH]c4ccccc24)C(=O)N[C@H](C(=O)N[C@@H](Cc2ccccc2)C(N)=O)C(C)C)NC(=O)[C@H](Cc2c[nH]c4ccccc24)NC(=O)[C@H](CCCCN)NC(=O)[C@H](Cc2c[nH]cn2)NC(=O)[C@H]([C@@H](C)O)NC(=O)[C@H](CCCNC(=N)N)NC(=O)[C@H](CO)NC3=O)NC(=O)[C@H](CCCCN)NC(=O)[C@H](CC(=O)O)NC(=O)[C@H](CC(N)=O)NC(=O)[C@H](CC(=O)O)NC(=O)[C@@H]2CCCN2C1=O (H-DCLGFMRKCIPDNDKCCRPNLVCSRTHKWCKWVF-NH2; disulfide 2-17, 9-23, 16-30)
IC50 [3]: 12 nM | IC50 [4]: > 5000 nM

CC[C@H](C)[C@@H]1NC(=O)[C@@H]2CSSC[C@@H]3NC(=O)[C@H](C(C)C)NC(=O)[C@H](CC(C)C)NC(=O)[C@H](CC(N)=O)NC(=O)[C@@H]4CCCN4C(=O)[C@H](CCCNC(=N)N)NC(=O)[C@H](CSSC[C@H](NC(=O)[C@@H](N)CC(=O)O)C(=O)N[C@@H](CC(C)C)C(=O)NCC(=O)N[C@@H](Cc4ccccc4)C(=O)N[C@@H](CCSC)C(=O)N[C@@H](CCCNC(=N)N)C(=O)N[C@@H](CCCCN)C(=O)N2)NC(=O)[C@H](CSSC[C@@H](C(=O)N[C@@H](CCCCN)C(=O)N[C@@H](Cc2cccc4ccccc24)C(=O)N[C@H](C(=O)N[C@@H](Cc2ccccc2)C(N)=O)C(C)C)NC(=O)[C@H](Cc2c[nH]c4ccccc24)NC(=O)[C@H](CCCCN)NC(=O)[C@H](Cc2cnc[nH]2)NC(=O)[C@H]([C@@H](C)O)NC(=O)[C@H](CCCNC(=N)N)NC(=O)[C@H](CO)NC3=O)NC(=O)[C@H](CCCCN)NC(=O)[C@H](CC(=O)O)NC(=O)[C@H](CC(N)=O)NC(=O)[C@H](CC(=O)O)NC(=O)[C@@H]2CCCN2C1=O (H-DCLGFMRKCIPDNDKCCRPNLVCSRTHKWCK[1Nal]VF-NH2; disulfide 2-17, 9-23, 16-30)
IC50 [1]: 9 nM | IC50 [4]: 3500 nM | IC50 [2]: 1000 nM

CC[C@H](C)[C@@H]1NC(=O)[C@@H]2CSSC[C@@H]3NC(=O)[C@H](C(C)C)NC(=O)[C@H](CC(C)C)NC(=O)[C@H](CC(N)=O)NC(=O)[C@@H]4CCCN4C(=O)[C@H](CCCNC(=N)N)NC(=O)[C@H](CSSC[C@H](NC(=O)[C@@H](N)CC(=O)O)C(=O)N[C@@H](CC(C)C)C(=O)N[C@@H](CCCCN)C(=O)N[C@@H](Cc4ccccc4)C(=O)N[C@@H](CCSC)C(=O)N[C@@H](CCCNC(=N)N)C(=O)N[C@@H](CCCCN)C(=O)N2)NC(=O)[C@H](CSSC[C@@H](C(=O)N[C@@H](CCCCN)C(=O)N[C@@H](Cc2ccc(O)cc2)C(=O)N[C@H](C(=O)N[C@@H](Cc2ccccc2)C(N)=O)C(C)C)NC(=O)[C@H](Cc2c[nH]c4ccccc24)NC(=O)[C@H](CCCCN)NC(=O)[C@H](Cc2cnc[nH]2)NC(=O)[C@H]([C@@H](C)O)NC(=O)[C@H](CCCNC(=N)N)NC(=O)[C@H](CO)NC3=O)NC(=O)[C@H](CCCCN)NC(=O)[C@H](CC(=O)O)NC(=O)[C@H](CC(N)=O)NC(=O)[C@H](CC(=O)O)NC(=O)[C@@H]2CCCN2C1=O (H-DCLKFMRKCIPDNDKCCRPNLVCSRTHKWCKYVF-NH2; disulfide 2-17, 9-23, 16-30)
IC50 [1]: 210 nM | IC50 [4]: > 5000 nM | IC50 [2]: 10100 nM

CC[C@H](C)[C@@H]1NC(=O)[C@@H]2CSSC[C@@H]3NC(=O)[C@H](C(C)C)NC(=O)[C@H](CC(C)C)NC(=O)[C@H](CC(N)=O)NC(=O)[C@@H]4CCCN4C(=O)[C@H](CCCNC(=N)N)NC(=O)[C@H](CSSC[C@H](NC(=O)[C@@H](N)CC(=O)O)C(=O)N[C@@H](CC(C)C)C(=O)N[C@@H](CCCNC(=N)N)C(=O)N[C@@H](Cc4ccccc4)C(=O)N[C@@H](CCSC)C(=O)N[C@@H](CCCNC(=N)N)C(=O)N[C@@H](CCCCN)C(=O)N2)NC(=O)[C@H](CSSC[C@@H](C(=O)N[C@@H](CCCCN)C(=O)N[C@@H](Cc2ccc(O)cc2)C(=O)N[C@H](C(=O)N[C@@H](Cc2ccccc2)C(N)=O)C(C)C)NC(=O)[C@H](Cc2c[nH]c4ccccc24)NC(=O)[C@H](CCCCN)NC(=O)[C@H](Cc2cnc[nH]2)NC(=O)[C@H]([C@@H](C)O)NC(=O)[C@H](CCCNC(=N)N)NC(=O)[C@H](CO)NC3=O)NC(=O)[C@H](CCCCN)NC(=O)[C@H](CC(=O)O)NC(=O)[C@H](CC(N)=O)NC(=O)[C@H](CC(=O)O)NC(=O)[C@@H]2CCCN2C1=O (H-DCLRFMRKCIPDNDKCCRPNLVCSRTHKWCKYVF-NH2; disulfide 2-17, 9-23, 16-30)
IC50 [1]: 230 nM | IC50 [4]: > 5000 nM | IC50 [2]: 4500 nM

CC[C@H](C)[C@@H]1NC(=O)[C@@H]2CSSC[C@@H]3NC(=O)[C@H](C(C)C)NC(=O)[C@H](CC(C)C)NC(=O)[C@H](CC(N)=O)NC(=O)[C@@H]4CCCN4C(=O)[C@H](CCCNC(=N)N)NC(=O)[C@H](CSSC[C@H](NC(=O)[C@@H](N)CC(=O)O)C(=O)N[C@@H](CC(C)C)C(=O)NCC(=O)N[C@@H](Cc4ccccc4)C(=O)N[C@@H](CCSC)C(=O)N[C@@H](CCCNC(=N)N)C(=O)N[C@@H](CCCCN)C(=O)N2)NC(=O)[C@H](CSSC[C@@H](C(=O)N[C@@H](CCCCN)C(=O)N[C@@H](Cc2ccc(O)cc2)C(=O)N[C@H](C(=O)N[C@@H](Cc2ccccc2)C(N)=O)C(C)C)NC(=O)[C@H](Cc2c[nH]c4ccccc24)NC(=O)[C@H](CCCCN)NC(=O)[C@H](Cc2c[nH]cn2)NC(=O)[C@H]([C@@H](C)O)NC(=O)[C@H](CCCNC(=N)N)NC(=O)[C@H](CO)NC3=O)NC(=O)[C@H](CCCCN)NC(=O)[C@H](CC(=O)O)NC(=O)[C@H](Cc2cccc3ccccc23)NC(=O)[C@H](CC(=O)O)NC(=O)[C@@H]2CCCN2C1=O (H-DCLGFMRKCIPD[1Nal]DKCCRPNLVCSRTHKWCKYVF-NH2; disulfide 2-17, 9-23, 16-30)
IC50 [1]: 130 nM | IC50 [4]: > 5000 nM | IC50 [2]: 7800 nM

CC[C@H](C)[C@@H]1NC(=O)[C@@H]2CSSC[C@@H]3NC(=O)[C@H](C(C)C)NC(=O)[C@H](CC(C)C)NC(=O)[C@H](CC(N)=O)NC(=O)[C@@H]4CCCN4C(=O)[C@H](CCCNC(=N)N)NC(=O)[C@H](CSSC[C@H](N)C(=O)N[C@@H](CC(C)C)C(=O)NCC(=O)N[C@@H](Cc4ccccc4)C(=O)N[C@@H](CCSC)C(=O)N[C@@H](CCCNC(=N)N)C(=O)N[C@@H](CCCCN)C(=O)N2)NC(=O)[C@H](CSSC[C@@H](C(=O)N[C@@H](CCCCN)C(=O)N[C@@H](Cc2ccc(O)cc2)C(=O)N[C@H](C(=O)N[C@@H](Cc2ccccc2)C(N)=O)C(C)C)NC(=O)[C@H](Cc2c[nH]c4ccccc24)NC(=O)[C@H](CCCCN)NC(=O)[C@H](Cc2cnc[nH]2)NC(=O)[C@H]([C@@H](C)O)NC(=O)[C@H](CCCNC(=N)N)NC(=O)[C@H](CO)NC3=O)NC(=O)[C@H](CCCCN)NC(=O)[C@H](CC(=O)O)NC(=O)[C@H](CC(N)=O)NC(=O)[C@H](CC(=O)O)NC(=O)[C@@H]2CCCN2C1=O (H-CLGFMRKCIPDNDKCCRPNLVCSRTHKWCKYVF-NH2; disulfide 1-16, 8-22, 15-29)
IC50 [3]: 8 nM | IC50 [4]: > 5000 nM

CC[C@H](C)[C@@H]1NC(=O)[C@@H]2CSSC[C@@H]3NC(=O)[C@H](C(C)C)NC(=O)[C@H](CC(C)C)NC(=O)[C@H](CC(N)=O)NC(=O)[C@@H]4CCCN4C(=O)[C@H](CCCNC(=N)N)NC(=O)[C@H](CSSC[C@H](NC(=O)[C@H](CC(=O)O)NC(C)=O)C(=O)N[C@@H](CC(C)C)C(=O)NCC(=O)N[C@@H](Cc4ccccc4)C(=O)N[C@@H](CCSC)C(=O)N[C@@H](CCCNC(=N)N)C(=O)N[C@@H](CCCCN)C(=O)N2)NC(=O)[C@H](CSSC[C@@H](C(=O)N[C@@H](CCCCN)C(=O)N[C@@H](Cc2ccc(O)cc2)C(=O)N[C@H](C(=O)N[C@@H](Cc2ccccc2)C(N)=O)C(C)C)NC(=O)[C@H](Cc2c[nH]c4ccccc24)NC(=O)[C@H](CCCCN)NC(=O)[C@H](Cc2cnc[nH]2)NC(=O)[C@H]([C@@H](C)O)NC(=O)[C@H](CCCNC(=N)N)NC(=O)[C@H](CO)NC3=O)NC(=O)[C@H](CCCCN)NC(=O)[C@H](CC(=O)O)NC(=O)[C@H](CC(N)=O)NC(=O)[C@H](CC(=O)O)NC(=O)[C@@H]2CCCN2C1=O
IC50 [4]: > 5000 nM | IC50 [2]: > 10000 nM
